≈ marks a conversion by molar mass, not a printed value.
Assays:
Type in all cases: functional
Talaromyces marneffei [1] = experiment: Ratio of MFC to MIC for Penicillium marneffei
Procedure, shortened: (§1)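 MFC: 0.1 ml from each MIC tube was spread on agar and colonies were counted after 48 h at 35 °C. MFC is the lowest concentration killing 99.9% of the inoculum. The MFC/MIC ratio was then calculated to classify activity as fungistatic or fungicidal.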

Staphylococcus aureus [2] = experiment: Antibacterial activity against Staphylococcus aureus ATCC 25923 after 24 hrs by two fold dilution technique; conditions: ATCC 25923, 24 h
Procedure, shortened: (§2)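 Broth dilution MIC. Nutrient broth held log two-fold serial dilutions of compound and was inoculated with about 5 × 10⁵ c.f.u./ml of actively dividing bacteria. Incubation was 24 h at 37 °C, with growth checked visually and spectrophotometrically. MIC is the lowest concentration arresting growth.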

Pseudomonas aeruginosa [3] = experiment: Antibacterial activity against Pseudomonas aeruginosa ATCC 27853 after 24 hrs by two fold dilution technique; conditions: ATCC 27853, 24 h; procedure, shortened: as §2
Klebsiella pneumoniae [4] = experiment: Antibacterial activity against Klebsiella pneumoniae after 18 to 24 hrs
Aspergillus fumigatus [5] = experiment: Antifungal activity against Aspergillus fumigatus after 48 hrs by two fold dilution technique
Procedure, shortened: (§3)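 Broth MIC. Broth with log two-fold serial dilutions of compound was inoculated with about 1.6 × 10⁴–6 × 10⁴ c.f.u./ml of fungus and incubated 48 h at 35 °C. MIC is the lowest concentration arresting fungal growth.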

Pseudomonas aeruginosa [6] = experiment: Antibacterial activity against Pseudomonas aeruginosa ATCC 27853 after 24 hrs by disc diffusion method
Procedure, shortened: (§4)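 Agar disc diffusion. A standard inoculum of […] c.f.u./ml (0.5 McFarland) was spread evenly on agar. 6 mm Whatman no. 1 paper discs, dry-heat sterilized (140 °C, 1 h), were soaked in test compound and placed on nutrient agar. Plates were inverted and incubated 24 h at 37 °C. Read-out: diameter of the inhibition zone.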

Candida albicans [7] = experiment: Antifungal activity against Candida albicans after 48 hrs by two fold dilution technique; procedure, shortened: as §3
Streptococcus pyogenes [8] = experiment: Antibacterial activity against Streptococcus pyogenes after 24 hrs by disc diffusion method; procedure, shortened: as §4
Aspergillus fumigatus [9] = experiment: Antifungal activity against Aspergillus fumigatus after 48 hrs by disk diffusion method
Procedure, shortened: (§5)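 Agar well diffusion with compounds in DMSO. The dish was lawned with a saline spore suspension, excess decanted, and dried 1 h at 37 °C. Wells were punched. Read-out: inhibition zone in mm. Griseofulvin served as standard and DMSO as negative control.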

Talaromyces marneffei [10] = experiment: Antifungal activity against Penicillium marneffei after 48 hrs by two fold dilution technique; procedure, shortened: as §3
Staphylococcus aureus [11] = experiment: Antibacterial activity against Staphylococcus aureus ATCC 25923 after 24 hrs by disc diffusion method; procedure, shortened: as §4
Staphylococcus aureus [12] = experiment: Antibacterial activity against Staphylococcus aureus ATCC 25923 after 18 to 24 hrs
Escherichia coli [13] = experiment: Antibacterial activity against Escherichia coli ATCC 25922 after 24 hrs by disc diffusion method; procedure, shortened: as §4
Streptococcus pyogenes [14] = experiment: Antibacterial activity against Streptococcus pyogenes after 18 to 24 hrs
[15] = test system: Trichophyton mentagrophytes; experiment: Antifungal activity against Trichophyton mentagrophytes after 48 hrs by disk diffusion method; procedure, shortened: as §5
Klebsiella pneumoniae [16] = experiment: Antibacterial activity against Klebsiella pneumoniae after 24 hrs by disc diffusion method; procedure, shortened: as §4
Talaromyces marneffei [17] = experiment: Antifungal activity against Penicillium marneffei after 48 hrs by disk diffusion method; procedure, shortened: as §5
Pseudomonas aeruginosa [18] = experiment: Antibacterial activity against Pseudomonas aeruginosa ATCC 27853 after 18 to 24 hrs
[19] = test system: Trichophyton mentagrophytes; experiment: Ratio of MFC to MIC for Trichophyton mentagrophytes; procedure, shortened: as §1
Candida albicans [20] = experiment: Ratio of MFC to MIC for Candida albicans; procedure, shortened: as §1
Aspergillus fumigatus [21] = experiment: Ratio of MFC to MIC for Aspergillus fumigatus; procedure, shortened: as §1
Klebsiella pneumoniae [22] = experiment: Antibacterial activity against Klebsiella pneumoniae after 24 hrs by two fold dilution technique; procedure, shortened: as §2
Streptococcus pyogenes [23] = experiment: Antibacterial activity against Streptococcus pyogenes after 24 hrs by two fold dilution technique; procedure, shortened: as §2
Candida albicans [24] = experiment: Antifungal activity against Candida albicans after 48 hrs by disk diffusion method; procedure, shortened: as §5
Escherichia coli [25] = experiment: Antibacterial activity against Escherichia coli ATCC 25922 after 18 to 24 hrs
[26] = test system: Trichophyton mentagrophytes; experiment: Antifungal activity against Trichophyton mentagrophytes after 48 hrs by two fold dilution technique; procedure, shortened: as §3
Escherichia coli [27] = experiment: Antibacterial activity against Escherichia coli ATCC 25922 after 24 hrs by two fold dilution technique; conditions: ATCC 25922, 24 h; procedure, shortened: as §2

SMILES | Ratio (Talaromyces marneffei [1]) | MIC (Staphylococcus aureus [2]) [µg/mL] | MIC (Pseudomonas aeruginosa [3]) [µg/mL] | MBC (Klebsiella pneumoniae [4]) [µg/mL] | MFC (Aspergillus fumigatus [5]) [µg/mL] | MIC (Aspergillus fumigatus [5]) [µg/mL] | diameter of the inhibition zone (DIZ) (Pseudomonas aeruginosa [6]) [mm] | MFC (Candida albicans [7]) [µg/mL] | MIC (Candida albicans [7]) [µg/mL] | diameter of the inhibition zone (DIZ) (Streptococcus pyogenes [8]) [mm] | diameter of the inhibition zone (DIZ) (Aspergillus fumigatus [9]) [mm] | MFC (Talaromyces marneffei [10]) [µg/mL] | MIC (Talaromyces marneffei [10]) [µg/mL] | diameter of the inhibition zone (DIZ) [15] [mm] | diameter of the inhibition zone (DIZ) (Talaromyces marneffei [17]) [mm] | Ratio (Candida albicans [20]) | Ratio (Aspergillus fumigatus [21]) | diameter of the inhibition zone (DIZ) (Candida albicans [24]) [mm] | MFC [26] [µg/mL] | MIC [26] [µg/mL] | further results
CCCCC/C=C\CCC(O)CCCCCCCc1nnc(Nc2ccccc2)s1 (stereo not drawn) | 4 | 6.25 (≈ 14.5 µM) | 6.25 (≈ 14.5 µM) | 6.25 (≈ 14.5 µM) | 50 (≈ 116 µM) | 25 (≈ 58.2 µM) | 25.9 | 50 (≈ 116 µM) | 25 (≈ 58.2 µM) | 21.1 | 21.8 | 100 (≈ 233 µM) | 25 (≈ 58.2 µM) | 19 | 15.2 | 2 | 2 | 24.9 | 100 (≈ 233 µM) | 25 (≈ 58.2 µM) | diameter of the inhibition zone (DIZ) (Staphylococcus aureus [11]): 20.8 mm; MBC (Staphylococcus aureus [12]): 12.5 µg/mL (≈ 29.1 µM); diameter of the inhibition zone (DIZ) (Escherichia coli [13]): 22.9 mm; MBC (Streptococcus pyogenes [14]): 25 µg/mL (≈ 58.2 µM); diameter of the inhibition zone (DIZ) (Klebsiella pneumoniae [16]): 19.9 mm; MBC (Pseudomonas aeruginosa [18]): 25 µg/mL (≈ 58.2 µM); Ratio [19]: 4; MIC (Klebsiella pneumoniae [22]): 6.25 µg/mL (≈ 14.5 µM); MIC (Streptococcus pyogenes [23]): 6.25 µg/mL (≈ 14.5 µM); MBC (Escherichia coli [25]): 12.5 µg/mL (≈ 29.1 µM); MIC (Escherichia coli [27]): 6.25 µg/mL (≈ 14.5 µM)
CCCCC/C=C\CC[C@H](O)CCCCCCCc1nnc(Nc2ccccc2)o1 | 4 | 12.5 (≈ 30.2 µM) | 6.25 (≈ 15.1 µM) | 25 (≈ 60.4 µM) | 50 (≈ 121 µM) | 25 (≈ 60.4 µM) | 19.4 | 25 (≈ 60.4 µM) | 12.5 (≈ 30.2 µM) | 20.1 | 21.6 | 100 (≈ 242 µM) | 25 (≈ 60.4 µM) | 18.7 | 16.3 | 2 | 2 | 23.2 | 50 (≈ 121 µM) | 25 (≈ 60.4 µM) | diameter of the inhibition zone (DIZ) (Staphylococcus aureus [11]): 21.1 mm; MBC (Staphylococcus aureus [12]): 12.5 µg/mL (≈ 30.2 µM); diameter of the inhibition zone (DIZ) (Escherichia coli [13]): 21.6 mm; MBC (Streptococcus pyogenes [14]): 25 µg/mL (≈ 60.4 µM); diameter of the inhibition zone (DIZ) (Klebsiella pneumoniae [16]): 20.2 mm; MBC (Pseudomonas aeruginosa [18]): 50 µg/mL (≈ 121 µM); Ratio [19]: 2; MIC (Klebsiella pneumoniae [22]): 6.25 µg/mL (≈ 15.1 µM); MIC (Streptococcus pyogenes [23]): 6.25 µg/mL (≈ 15.1 µM); MBC (Escherichia coli [25]): 25 µg/mL (≈ 60.4 µM); MIC (Escherichia coli [27]): 6.25 µg/mL (≈ 15.1 µM)
CCCCCCC(O)C/C=C\CCCCCCCc1nnc(Nc2ccccc2)s1 (stereo not drawn) | 2 | 6.25 (≈ 14.5 µM) | 6.25 (≈ 14.5 µM) | 6.25 (≈ 14.5 µM) | 50 (≈ 116 µM) | 12.5 (≈ 29.1 µM) | 29.2 | 25 (≈ 58.2 µM) | 12.5 (≈ 29.1 µM) | 22.9 | 22.4 | 50 (≈ 116 µM) | 25 (≈ 58.2 µM) | 18.9 | 15.1 | 2 | 4 | 25.1 | 25 (≈ 58.2 µM) | 12.5 (≈ 29.1 µM) | diameter of the inhibition zone (DIZ) (Staphylococcus aureus [11]): 21.6 mm; MBC (Staphylococcus aureus [12]): 12.5 µg/mL (≈ 29.1 µM); diameter of the inhibition zone (DIZ) (Escherichia coli [13]): 25.5 mm; MBC (Streptococcus pyogenes [14]): 12.5 µg/mL (≈ 29.1 µM); diameter of the inhibition zone (DIZ) (Klebsiella pneumoniae [16]): 22.7 mm; MBC (Pseudomonas aeruginosa [18]): 12.5 µg/mL (≈ 29.1 µM); MIC (Klebsiella pneumoniae [22]): 6.25 µg/mL (≈ 14.5 µM); MIC (Streptococcus pyogenes [23]): 6.25 µg/mL (≈ 14.5 µM); MBC (Escherichia coli [25]): 12.5 µg/mL (≈ 29.1 µM); MIC (Escherichia coli [27]): 6.5 µg/mL (≈ 15.1 µM)
COC1=CC(=O)C[C@@H](C)[C@]12Oc1c(Cl)c(OC)cc(OC)c1C2=O [GRISEOFULVIN] | 2 | – | – | – | 12.5 (≈ 35.4 µM) | 6.25 (≈ 17.7 µM) | – | 12.5 (≈ 35.4 µM) | 6.25 (≈ 17.7 µM) | – | 27 | 12.5 (≈ 35.4 µM) | 6.25 (≈ 17.7 µM) | 24 | 20 | 2 | 2 | 30 | 12.5 (≈ 35.4 µM) | 6.25 (≈ 17.7 µM) | Ratio [19]: 2
